Reference: ChEMBL document CHEMBL1132240, “Design and synthesis of modified quinolones as antitumoral acridones” (J Med Chem, 1999)

Columns and labels:
HL-60 [1] = assay: Cytotoxic activity against Human promyelocytic Leukemia HL-60 Concentration of agent required to reduce cell viability by 50%; format: functional, cell-based
In short: (§1)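 Modified MTT assay. Cells seeded per well with graded drug: CHO 2.5 × 10^3, B16 5 × 10^3, P388 and LLC 10^4, HL-60 and LoVo 5 × 10^4. After 68 h, MTT (2.5 mg/mL) added for 4 h at 37 °C. Formazan dissolved in DMSO and A550 read. Inhibition taken as fractional A550 decrease vs control. IC50/IC90 from Chou's median-effect equation.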

HL-60 [2] = assay: Cytotoxic activity against Human promyelocytic Leukemia HL-60 Concentration of agent required to reduce cell viability by 90%; format: functional; in short: as §1
P388 [3] = assay: Cytotoxic activity against Murine Lymphocytic Leukemia P388 Concentration of agent required to reduce cell viability by 50%; format: functional, cell-based; details: Mus musculus; in short: as §1
P388 [4] = assay: Cytotoxic activity Murine Lymphocytic Leukemia P388 Concentration of agent required to reduce cell viability by 90%; format: functional; details: Mus musculus; in short: as §1
HL-60 [5] = assay: Cytotoxic activity against human promyelocytic leukemia HL-60 concentration of agent required to reduce cell viability by 50%; format: functional, cell-based; in short: as §1
[6] = system: Lewis lung carcinoma cell line; assay: Cytotoxic activity against solid tumor LLC(Lewis lung carcinoma), concentration of agent required to reduce cell viability by 90%; format: functional; details: Mus musculus; in short: as §1
[7] = Ratio of cytotoxicity of compound towards bone marrow sample and to that of HL-60 was determined as IC90BM/IC90HL; format: functional
In short: (§2)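 Second-stage assay on HL-60 (5 × 10^4/well) and soybean-agglutinin-negative mononuclear marrow cells (5 × 10^5/well) from six healthy donors. Four wells per concentration, 48 h at 37 °C, then [125I]iododeoxyuridine plus fluorodeoxyuridine for 18 h. Inhibition from fractional uptake decrease; IC50/IC90 by median-effect equation. Ranges are antilog(mean log ± 2SD); ratios use mean antilogs.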

HL-60 [8] = assay: (§3) Relative cytotoxicity against human promyelocytic leukemia(HL-60) cells; format: functional, cell-based; in short: as §2
B16 [9] = assay: Cytotoxic activity against solid tumor, B16 (murine melanoma) concentration of agent required to reduce cell viability by 50%; format: functional, cell-based; details: Mus musculus; in short: as §1
HL-60 [10] = assay: as §3; format: functional; in short: as §2
P388 [11] = assay: Cytotoxic activity against murine lymphocytic leukemia P388 concentration of agent required to reduce cell viability by 50%; format: functional, cell-based; details: Mus musculus; in short: as §1
CHO [12] = assay: Cytotoxic activity against solid tumor, CHO (Chinese hamster ovaric carcinoma) concentration of agent required to reduce cell viability by 90%; format: functional; details: Cricetulus griseus; in short: as §1
LoVo [13] = assay: Cytotoxic activity against solid tumor, LoVo, (human colon adenocarcinoma) concentration of agent required to reduce cell viability by 90%; format: functional; in short: as §1
Homo sapiens [14] = organism: Homo sapiens; assay: Relative cytotoxicity against human bone marrow samples; format: functional; in short: as §2
B16 [15] = assay: Cytotoxic activity against solid tumor, B16 (murine melanoma) Concentration of agent required to reduce cell viability by 90%; format: functional; details: Mus musculus; in short: as §1
P388 [16] = assay: Cytotoxic activity against murine lymphocytic leukemia P388 concentration of agent required to reduce cell viability by 90%; format: functional; details: Mus musculus; in short: as §1
[17] = system: Lewis lung carcinoma cell line; assay: Cytotoxic activity against solid tumor LLC(Lewis lung carcinoma), concentration of agent required to reduce cell viability by 50%; format: functional, cell-based; details: Mus musculus; in short: as §1
[18] = Ratio of cytotoxicity of compound towards bone marrow sample and to that of HL-60 was determined as IC50BM/IC50HL; format: functional; in short: as §2
[19] = Ratio of cytotoxicity of compound towards bone marrow sample and to that of HL-60 was determined as IC50BM/IC90HL; format: functional; in short: as §2
CHO [20] = assay: Cytotoxic activity against solid tumor, CHO (Chinese hamster ovaric carcinoma) Concentration of agent required to reduce cell viability by 50%; format: functional, cell-based; details: Cricetulus griseus; in short: as §1
LoVo [21] = assay: Cytotoxic activity against solid tumor, LoVo, (human colon adenocarcinoma) concentration of agent required to reduce cell viability by 50%; format: functional, cell-based; in short: as §1
HL-60 [22] = assay: Cytotoxic activity against human promyelocytic leukemia HL-60 concentration of agent required to reduce cell viability by 90%; format: functional; in short: as §1
[23] = Ratio of antilog(mean log IC50 in bone marrow sample) and antolog(mean log IC90) in HL-60); format: functional; in short: as §2
Homo sapiens [24] = organism: Homo sapiens; assay: Relative cytotoxicity against Human bone marrow samples; Value is in range, activity expressed as IC90; format: functional; in short: as §2
CHO [25] = assay: Cytotoxic activity against solid tumor, CHO (Chinese hamster ovaric carcinoma) Concentration of agent required to reduce cell viability by 90%; format: functional; details: Cricetulus griseus; in short: as §1
HL-60 [26] = assay: Relative cytotoxicity against Human promyelocytic Leukemia(HL-60) cells; Value is in range, activity expressed as IC50; format: functional, cell-based; in short: as §2
B16 [27] = assay: Cytotoxic activity against solid tumor, B16 (murine melanoma) Concentration of agent required to reduce cell viability by 50%; format: functional, cell-based; details: Mus musculus; in short: as §1
[28] = Ratio of antilog(mean log IC50 in bone marrow sample) and antolog(mean log IC50) in HL-60); format: functional; in short: as §2
HL-60 [29] = assay: Relative cytotoxicity against Human promyelocytic Leukemia(HL-60) cells; Value is in range, activity expressed as IC90; format: functional; in short: as §2
[30] = Ratio of antilog(mean log IC90 in bone marrow sample) and antolog(mean log IC90) in HL-60); format: functional; in short: as §2
Homo sapiens [31] = organism: Homo sapiens; assay: Relative cytotoxicity against Human bone marrow samples; Value is in range, activity expressed as IC50; format: functional; in short: as §2
LoVo [32] = assay: Cytotoxic activity against solid tumor, LoVo, (human colon adenocarcinoma) Concentration of agent required to reduce cell viability by 90%; format: functional; in short: as §1
LoVo [33] = assay: Cytotoxic activity against solid tumor, LoVo, (human colon adenocarcinoma) Concentration of agent required to reduce cell viability by 50%; format: functional, cell-based; in short: as §1
P388 [34] = assay: In vivo antitumor activity against Murine P388 Leukemia at 20 mg/kg dose;(Median survival time of treated mice)/(median survival time of controls) x100; format: functional, Mus musculus
In short: (§4)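 Female BD2F1 mice (8 weeks, 20-22 g), eight per group, given 10^5 P388 cells ip on day 0. From 24 h later, drug was given ip once daily for 9 days as a micronized suspension in 0.5% carboxymethylcellulose. Deaths were recorded daily over a 33-day study. %T/C = median survival time of treated / median survival time of controls × 100; >125 taken as significant.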

P388 [35] = assay: In vivo antitumor activity against Murine P388 Leukemia at 6.67 mg/kg dose;(Median survival time of treated mice)/(median survival time of controls) x100; format: functional, Mus musculus; in short: as §4
P388 [36] = assay: In vivo antitumor activity against Murine P388 Leukemia at 60 mg/kg dose;(Median survival time of treated mice)/(median survival time of controls) x100; format: functional, Mus musculus; in short: as §4

Compound	IC50 (HL-60 [1]) [µM]	IC90 (HL-60 [2]) [µM]	IC50 (P388 [3]) [µM]	IC90 (P388 [4]) [µM]	IC90 [6] [µM]	IC90 (B16 [15]) [µM]	IC50 [17] [µM]	IC50 (CHO [20]) [µM]	IC90 (CHO [25]) [µM]	IC50 (B16 [27]) [µM]	IC90 (LoVo [32]) [µM]	IC50 (LoVo [33]) [µM]	other results
CN1CCN(c2cc3nc4cc(O)cc(O)c4c(O)c3cc2N)CC1	> 100	> 100	57	> 100	–	–	–	–	–	–	–	–	–
CCn1c2cc(N3CCN(C)CC3)c(N)cc2c(=O)c2c(O)cc(OC)cc21	–	–	–	–	11	12	9.3	6	–	–	–	–	IC50 (HL-60 [5]): 17 µM; Ratio [7]: 2.7; IC50 (HL-60 [8]): 19.1 µM; IC50 (B16 [9]): 8.6 µM; IC90 (HL-60 [10]): 22.9 µM; IC50 (P388 [11]): 2.9 µM; IC90 (CHO [12]): 11 µM; IC90 (LoVo [13]): 15 µM; IC50 (Homo sapiens [14]): 10.7 µM; IC90 (Homo sapiens [14]): 89.1 µM; IC90 (P388 [16]): 8.9 µM; Ratio [18]: 0.4; Ratio [19]: 0.4; IC50 (LoVo [21]): 10 µM; IC90 (HL-60 [22]): 24 µM
CCn1c2cc(N3CCN(C)CC3)c(N)cc2c(=O)c2c(OC)cc(OC)cc21	–	–	–	–	–	–	–	–	–	–	–	–	IC50 (HL-60 [5]): 61 µM; IC50 (P388 [11]): 16 µM; IC90 (P388 [16]): 26 µM; IC90 (HL-60 [22]): 99 µM
CCn1c2cc(N3CCC(O)CC3)c(N)cc2c(=O)c2c(O)cc(O)cc21	5.4	9.2	3.4	9.4	–	> 50	–	9.9	38	26	–	–	Ratio [23]: 0.2; IC90 (Homo sapiens [24]): 15.9 µM; IC50 (HL-60 [26]): 6.64 µM; Ratio [28]: 0.4; IC90 (HL-60 [29]): 11.7 µM; Ratio [30]: 1.5; IC50 (Homo sapiens [31]): 1.8 µM
CCN(CC)CCn1c2cc(N3CCCC3)c(N)cc2c(=O)c2c(O)cc(O)cc21	96	> 100	9.7	21	–	–	–	–	–	–	–	–	–
CCn1c2cc(N3CCCC3)c(N)cc2c(=O)c2c(O)cc(O)cc21	–	–	> 100	> 100	–	–	–	–	–	–	–	–	–
CCN(CC)CCn1c2cc(NC)c(N)cc2c(=O)c2c(O)cc(O)cc21	9.7	27	3.9	7	64	24	23	8.2	36	3.8	44	26	–
CN1CCN(c2cc3c(cc2N)c(=O)c2c(O)cc(O)cc2n3C)CC1	24	39	7.2	11	–	–	–	–	–	–	–	–	–
CCN(CC)CCn1c2cc(N3CCSCC3)c(N)cc2c(=O)c2c(O)cc(O)cc21	–	–	8.8	19	–	–	–	–	–	–	–	–	–
CCn1c2cc(N3CCN(C)CC3)c(N)cc2c(=O)c2c(O)cc(O)cc21	23	34	4.6	13	17	19	11	5.8	19	9.9	47	17	T/C (P388 [34]): 116%; Ratio [23]: 0.1; IC90 (Homo sapiens [24]): 20.3 µM; T/C (P388 [35]): 115%; IC50 (HL-60 [26]): 27.7 µM; Ratio [28]: 0.1; IC90 (HL-60 [29]): 42.6 µM; Ratio [30]: 0.5; IC50 (Homo sapiens [31]): 3.27 µM; T/C (P388 [36]): 132%
CCN(CC)CCn1c2cc(OC)c(N)cc2c(=O)c2c(O)cc(O)cc21	8.2	27	2.8	5.9	32	11	10	5.6	20	3.4	36	11	–
CCN(CC)CCn1c2cc(N3CCN(C)CC3)c(N)cc2c(=O)c2c(O)cc(O)cc21	11	19	7.2	13	35	23	24	7.1	16	16	21	17	–
